Results reported in article PMC4806784 (Investigational new drugs, 2015).
Read-outs that look alike come from different tables or passages of the source.

How the values were obtained:
[1] = system: advanced and/or refractory solid tumors; assay: Tumor response; assay type: in vivo, human
HeLaS3 cells = conditions: cited from earlier work
[2] = system: AURKA, AURKB, BIRC5, PRC1, TACC3, DLGAP5 [DLG7], and NDC80 [KNTC2]; assay: Gene expression PD biomarkers by quantitative RT-PCR on hair follicle RNA; assay type: in vivo, human; conditions: Panel 1 (MT), p < 0.05 unadjusted
[3] = assay type: in vivo, human; conditions: for AUC(0-t) / Cmax / Tmax / half-life / concentration at 12 h: plasma; for Cmax: 60 mg/m2, Cmax; for Tmax: 60 mg/m2, Tmax, median (range); for concentration at 12 h: C12h
Summary of the method: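 Test compound was given as oral capsules with […] water after a 2-h fast, BID Q12hr, 3–6 patients per dose level. Docetaxel 60 mg/m2 was a 1-h IV infusion 2 h beforehand. […] was sampled on Cycle 1 Day 1 (predose, 0.5–24 h after dose 1) and Day 2 (predose, 0.5–44 h after dose 4). Analysis was non-compartmental, with AUC by linear-up/log-down trapezoidal method and Cmax/Tmax by inspection.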

[4] = Panel 2: (N = 17) MK-5108 CT with docetaxel
[5] = human, iv, 100 mg/day, Panel 2 (CT, docetaxel 60 mg/m^2 IV), Dose 1
[6] = human, iv, 100 mg/day, Panel 2 (CT, docetaxel 60 mg/m^2 IV), Dose 4
[7] = human, iv, 150 mg/day, Panel 2 (CT, docetaxel 60 mg/m^2 IV), Dose 1
[8] = human, iv, 150 mg/day, Panel 2 (CT, docetaxel 60 mg/m^2 IV), Dose 4
[9] = human, iv, 225 mg/day, Panel 2 (CT, docetaxel 60 mg/m^2 IV), Dose 1
[10] = human, iv, 225 mg/day, Panel 2 (CT, docetaxel 60 mg/m^2 IV), Dose 4

## O=C(O)[C@]1(Cc2cccc(Nc3nccs3)n2)CC[C@@H](Oc2cccc(Cl)c2F)CC1 [MK-5108]
[1]; MK-5108 225 Q12hr (450 mg/day) CT, 1 patient
  Partial Response: 5.9%
[1]; MK-5108 CT, 7 patients
  stable disease: 41.2%
[1]; MK-5108 MT, 8 patients
  Progressive Disease: 44.4%
[1]; MK-5108 MT, 9 patients
  stable disease: 50%
[1]; Panel 1 (MT)
  best response: stable disease (patients/evaluable): 9/17
  median duration of stable disease: 88 days
[1]; Panel 1: (N = 18) MK-5108 MT
  Partial Response: 0 (0.0) n (%)
  Progressive Disease: 8 (44.4) n (%)
  Tumor response category: Discontinued due to AE: 1 (5.6) n (%)
  stable disease: 9 (50.0) n (%)
[1]; Panel2 (CT)
  best response: SD (patients/evaluable): 7/16
  median duration of stable disease: 48 days
[1]; Panel2 (CT), 450 mg/day
  best response: PR (patients/evaluable): 1/16
[1]; [4]
  Partial Response: 1 (5.9) n (%)
  Progressive Disease: 8 (47.1) n (%)
  Tumor response category: Discontinued due to AE: 1 (5.9) n (%)
  stable disease: 7 (41.2) n (%)
[1]; either of the treatment panels
  complete responses: no complete responses
HeLaS3 cells
  apoptosis in combination with docetaxel: robustly potentiated apoptosis
[2]
  genes (of seven) with significant dose-related changes in the expected direction: 5 genes
[3]; Panel 2 (CT with docetaxel), any tested dose level
  mean target trough concentration of 2 μM: not achieved
[3]; following the first dose
  dose proportionality of AUC0-12h and Cmax: less than dose proportionally
[3]; following the fourth dose, 100 to 1800 mg (Q12hr)
  dose proportionality of AUC0-12h and Cmax: roughly dose proportionally
[3]; human, in vivo
  dose proportionality of serum concentration at 12 hours post dose (trough): roughly dose proportionally
  shape of mean plasma concentration decline: biphasic decline
[3]; human, iv, 60 mg/m2, AUC0-12h, 100 mg/day, Panel 2 (CT, docetaxel 60 mg/m^2 IV), Dose 1
  AUC(0-t): 7.9 ± 2 µM·h
[3]; human, iv, 60 mg/m2, AUC0-12h, 100 mg/day, Panel 2 (CT, docetaxel 60 mg/m^2 IV), Dose 4
  AUC(0-t): 10.8 ± 3.3 µM·h
[3]; human, iv, 60 mg/m2, AUC0-12h, 150 mg/day, Panel 2 (CT, docetaxel 60 mg/m^2 IV), Dose 1
  AUC(0-t): 15 ± 9.2 µM·h
[3]; human, iv, 60 mg/m2, AUC0-12h, 150 mg/day, Panel 2 (CT, docetaxel 60 mg/m^2 IV), Dose 4
  AUC(0-t): 16.4 ± 8.9 µM·h
[3]; human, iv, 60 mg/m2, AUC0-12h, 225 mg/day, Panel 2 (CT, docetaxel 60 mg/m^2 IV), Dose 1
  AUC(0-t): 18.5 ± 6.2 µM·h
[3]; human, iv, 60 mg/m2, AUC0-12h, 225 mg/day, Panel 2 (CT, docetaxel 60 mg/m^2 IV), Dose 4
  AUC(0-t): 23.4 ± 8.8 µM·h
[3]; [5]
  Cmax: 2.3 ± 1.2 µM
  Tmax: 2 h
  concentration at 12 h: 150 ± 120 nM
[3]; [6]
  Cmax: 2.2 ± 1 µM
  Tmax: 4 h
  concentration at 12 h: 210 ± 100 nM
[3]; [7]
  Cmax: 3.5 ± 2 µM
  Tmax: 3.5 h
  concentration at 12 h: 330 ± 220 nM
[3]; [8]
  Cmax: 3.2 ± 1.7 µM
  Tmax: 5 h
  concentration at 12 h: 510 ± 370 nM
[3]; [9]
  Cmax: 5 ± 0.8 µM
  Tmax: 2 h
  concentration at 12 h: 460 ± 260 nM
[3]; [10]
  Cmax: 5.3 ± 1.7 µM
  Tmax: 3 h
  concentration at 12 h: 660 ± 620 nM
[3]; human, iv, 60 mg/m2, t1/2, 100 mg/day, Panel 2 (CT, docetaxel 60 mg/m^2 IV), Dose 4
  half-life: 810 ± 636 min
[3]; human, iv, 60 mg/m2, t1/2, 150 mg/day, Panel 2 (CT, docetaxel 60 mg/m^2 IV), Dose 4
  half-life: 606 ± 300 min
[3]; human, iv, 60 mg/m2, t1/2, 225 mg/day, Panel 2 (CT, docetaxel 60 mg/m^2 IV), Dose 4
  half-life: 552 ± 306 min
[3]; human, oral, 200 mg/day, AUC0-12h, Panel 1 (MT), Dose 1
  AUC(0-t): 17.5 ± 5.6 µM·h
[3]; human, oral, 200 mg/day, AUC0-12h, Panel 1 (MT), Dose 4
  AUC(0-t): 31.2 ± 16.3 µM·h
[3]; human, oral, 200 mg/day, Panel 1 (MT), Dose 1
  concentration at 12 h: 350 ± 50 nM
